Test results as given in the RNAGym collection of RNA variant scans (doi:10.1126/science.aae0568).
Fewer inactive variants are shown than the library holds.

B1: tRNA (parent)
chain: GUUCCGUUGGCGUAAUGGUAACGCGUCUCCCUCCUAAGGAGAAGACUGCGGGUUCGAGUCCCGUACGGAACG

Variants of: B1
Test: yeast fitness relative to wild type (ratio to wild type); higher = fitter; tRNA-Arg(CCU), competitive growth, 37 C, YPD
Method in brief: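 Genotype frequency changes were the basis for Darwinian fitness relative to wild type. The frequencies came from 100-nucleotide paired-end sequencing of gene amplicons from the start population and each end population of pooled yeast strains with tRNA-Arg(CCU) gene variants at the native locus. Competition ran in YPD at 37°C for 24 hours in six replicates, genotypes needed ≥ 100 starting reads, and estimates < 0.5 were set to 0.5.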

Row | Variant | yeast fitness
1 | GUUCCGUUCGCGUAAUGGUAACGCGUCUUCCUCGUAAGGAGAAGACUCCGGGUUCGAGUCCUGUACGGAACG [G9C C29U C34G G48C C62U] | 0.782
2 | GUUCCGUUCGCGUAAUGGUAACGCGUCUCCAUCCUAAGGAGAAGACUGCGGGUUCGAGUCCGGUAUGGAACG [G9C C31A C62G C66U] | ≤ 0.5
3 | GUUCCGUUCGCGUAAUGGUAACGCGUCUUCCUCCUAAGGAGAAGACUGCGGGUUCGAGUCCCGUACGGAGCG [G9C C29U A70G] | 0.602
4 | GUUCCGUUCCCGUAAUGGUAACGCGUCUCCCUUCUAAGGAGAAGACUGCGGGUUCGAGUCCCGUACGGAACG [G9C G10C C33U] | ≤ 0.5
5 | GUUCCGUUCGCGUAAUGGUAACGCGUCUCCCUCUUAAGGAGAAGCCUCCGGGUUCGAGUCCCGUACGGAACG [G9C C34U A45C G48C] | ≤ 0.5
6 | GUUCCGUUCGCGUAAUGGUAACGCGUCUCCGGCCUAAGGAGAAGACUGCGGGUUCGAGUCCCGUACGGAACG [G9C C31G U32G] | ≤ 0.5
7 | GUUCCGUUCGCGUAAUGGUAACGCGUCUUCCUCCUAAGGAGAAGACUGCGGGUUGGAGUCCCGUACGGAACG [G9C C29U C55G] | ≤ 0.5
8 | GUUCCGUUCGCGUAAUGGUAACGCGUCUUCCUCCUAAGGAGAAGACUGCGGGUUUGAGUCCCGUACGGAACG [G9C C29U C55U] | 0.572
9 | GUUCCGUUCGCGUAAUGGUAACGCGUCUCCCUCCUAAGGAGAAGAUUGCGGGUUCGCGUCCCGUACGGAACG [G9C C46U A57C] | 0.662
10 | GUUCCGUUCGCGUAAUGGUAACGCGUCUGCCUCGUAAGGAGAAGACUGCGGGUUCGAGUGCCGUACGGAACG [G9C C29G C34G C60G] | 0.534
11 | GUUCCGUUCGCGUAAUGGUAACGCGUUUCCCUGCUAGGGAGAAGACUGCGGGUUCGAGUCCCGUACGGAACG [G9C C27U C33G A37G] | ≤ 0.5
12 | GUUCCGUUCGCGUAAUGGUAACGCGUCUCCCUCCUAAGGAGAAGAUUGCGGGUUCGAGUCCCGUACGGAACG [G9C C46U] | 0.896
13 | GUUCCGUUCGCGUAAUGGUAACGCGUAUCACUCCUAAGGAGAAGACUGCGGGUUCGAGUCCCGUACGGAACG [G9C C27A C30A] | ≤ 0.5
14 | GUUCCGUUCGCGUAAUGGUAACGCGUCUCCCUGCUAAGAAGAAGACUGCGGGUUCGAGUCCCGUAGGGAACG [G9C C33G G39A C66G] | 0.59
15 | GUUCCGUUCGCGUAAUGGUAACGCGUCUCCCUCAUAAGGAGAAGACUGCGGGUUCGAGUCCCGUACGGAACG [G9C C34A] | 0.536
16 | GUUCCGUUCGCGUAAUGGUAACGCGUCUCCCUCUUAAGGAGAAGACUGCGGGUUCGAGUCCCGUACGGAACG [G9C C34U] | 0.776
17 | GUUCCGUUCGCGUAAUGGUAACGCGUCUCCCUCGUAAGGAGAAGACUGCGGGUUCGAGUCCCGUACGGAACG [G9C C34G] | 0.548
18 | GUUCCGUUCGCGUAAUGGUAACGCGUAUCCCUCCUAAGGAGAAGACUGCGGGUUUGAGUCCCGUACGGAACG [G9C C27A C55U] | ≤ 0.5
19 | GUUCCGUUCGCGUAAUGGUAACGCGUCUGCCUCGUAAGGAGAAGACUGCGGGUUCGAGUGCUGUACGGAACG [G9C C29G C34G C60G C62U] | ≤ 0.5

Row | Variant | yeast fitness
20 | GUUCCGUUCGCGUAAUGGUAACGCGUCUCACUCCUAAAGAGGAGACUGCGGGUUCGAGUCCCGUACGGAACG [G9C C30A G38A A42G] | 0.515
21 | GUUCCGUUCGCGUAAUGGUAACGCGUCUUCCUCCUAAGGAGAAGACUGCGGGUUCGAGUCCCGUACGGAACG [G9C C29U] | 0.674
22 | GUUCCGUUCACGUAAUGGUAACGCGUCUUCCUCCUAUGGAGAAGACUGCGGGUUCGAGUCCUGUACAGACCG [G9C G10A C29U A37U C62U G67A A70C] | ≤ 0.5
23 | GUUCCGUUCGCGUAAUGGUAACGCGUUUCCCUCCUAAGGAAAAGACUGCGGGUUCGAGUCCCGUACGGAACG [G9C C27U G41A] | 0.728
24 | GUUCCGUUCGCGUAAUGGUAACGCGUCUCACUCCCAAGGAGAAGAGUGCGGGUCCGAGUCCCGUACCGAACG [G9C C30A U35C C46G U54C G67C] | ≤ 0.5
25 | GUUCCGUUCGCGUAAUGGUAACGCGUCUCCCUCGUAAGGAGAAGACUGCGGGUUCGAGUCCCGUACGGAGCG [G9C C34G A70G] | ≤ 0.5
26 | GUUCCGUUCGCGUAAUGGUAACGCGUGUCCCUCCUAAGGAGAAGACUGCGGGUUCGAGUCCCGUACGGAACG [G9C C27G] | 0.581
27 | GUUCCGUUCGCGUAAUGGUAACGCGUCUCCCUCAUAAGGAGAAGACUGCGGGUUCGUGUCCCGUACGGAACG [G9C C34A A57U] | ≤ 0.5
28 | GUUCCGUUCGCGUAAUGGUAACGCGUCUCCCUCGUAAGGAGAAGACUGCGGGUUCGAGUCUCGUACGGAACG [G9C C34G C61U] | 0.553
29 | GUUCCGUUCCCGUAAUGGUAACGCGUCUGCCUCCUAAGGAGAAGACUGCGGGUUCGAGUCCCGUAUGGAACG [G9C G10C C29G C66U] | ≤ 0.5
30 | GUUCCGUUCGCGUAAUGGUAACGCGUCUCACUCCUAAGGAGAAGACUGCGGGUUCGAGUUCCGUACGGAACG [G9C C30A C60U] | 0.655
31 | GUUCCGUUCGCGUAAUGGUAACGCGUCUUCCUCCUUAGGAGAAGACUGCGGGUUCGAGUCCCGUACAGAACG [G9C C29U A36U G67A] | 0.501
32 | GUUCCGUUCGCGUAAUGGUAACGCGUCUCCCUCCUAAGGAGAAGACUGUGGGUUUGAGUCCCGCACGGAACG [G9C C49U C55U U64C] | ≤ 0.5
33 | GUUCCGUUCGCGUAAUGGUAACGCGUCUCCAUCCUAAGGAGAAGACUGGGGGUUCGAGUCCCGUACGGAACG [G9C C31A C49G] | 0.574
34 | GUUCCGUUCGCGUAAUGGUAACGCGUCUCCUUCCUAAGGAGAAGACUGCGGGUUCGAGUCCCGUUCGGAACG [G9C C31U A65U] | ≤ 0.5
35 | GUUCCGUUCGCGUAAUGGUAACGCGUCUCCGUCCUAAGGAGAAGACUGCGGGUUCGAGUCCCGUAAGCAACG [G9C C31G C66A G68C] | 0.553
36 | GUUCCGUUCGCGUAAUGGUAACGCGUCUCCCUACUAAGGAGACGACUGCGGGUUCGAGUCCCGUACGGAACG [G9C C33A A43C] | ≤ 0.5
37 | GUUCCGUUCGCGUAAUGGUAACGCGUCUGGCUCCUAAGGAAAAGACUGCGGGUUCGAGUCCCGUACGGAACG [G9C C29G C30G G41A] | ≤ 0.5
